ChEMBL document CHEMBL1147365, “A screen for inhibitors of DNA recombination: identification of two new spirostanol glycosides from Chamaedorea linearis” (J Nat Prod, 1993)
The source made the active and inactive calls. The rule behind the calls is not given here.

Experiments:
[1] = test system: Saccharomyces cerevisiae; assay: DNA damaging activity against […] assessed as drug concentration required to produce 12 mm zone of inhibition up to 800 ug/well by agar diffusion assay; type: functional, organism-based; conditions: W303-1A
[2] = test system: L1210; assay: Antiproliferative activity against mouse L1210 cells up to 32 uM; type: functional, cell-based
How it was run: (§1)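 Murine L1210 cells were grown in suspension culture and proliferation was measured.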

[3] = test system: Saccharomyces cerevisiae; assay: DNA damaging activity against […] assessed as drug concentration required to produce 12 mm zone of inhibition by agar diffusion assay; type: functional, W303-1A
[4] = test system: L1210; assay: Antiproliferative activity against mouse L1210 cells; type: functional, cell-based; how it was run: as §1

C[C@@H]1O[C@@H](O[C@H]2C[C@@H](O)[C@]3(CO)[C@H]4[C@H](O)C[C@]5(C)[C@@H](C6=CC(=O)OC6)CC[C@]5(O)[C@@H]4CC[C@]3(O)C2)[C@H](O)[C@H](O)[C@H]1O
Activity [1]: inactive

C[C@H]1O[C@@H](O[C@H]2[C@@H](O)C[C@H](O[C@H]3[C@@H](O)C[C@H](O[C@H]4CC[C@@]5(C)[C@H](CC[C@@H]6[C@@H]5CC[C@]5(C)[C@@H](C7=CC(=O)OC7)[C@@H](O)C[C@]65O)C4)O[C@@H]3C)O[C@@H]2C)C[C@H](O)[C@@H]1O
Activity [1]: inactive

CO[C@H]1[C@H](O)[C@H](O[C@H]2CC[C@@]3(C)[C@H](CC[C@@H]4[C@@H]3CC[C@]3(C)[C@@H](C5=CC(=O)OC5)CC[C@]43O)C2)O[C@@H](C)[C@@H]1O
Activity [1]: inactive

C[C@H]1CC[C@@]2(OC1)O[C@H]1C[C@H]3[C@@H]4CC[C@H]5C[C@@H](O)C[C@@H](O[C@H]6O[C@@H](C)[C@@H](OS(=O)(=O)O)[C@@H](O)[C@@H]6O)[C@]5(C)[C@H]4CC[C@]3(C)[C@H]1[C@@H]2C
Activity [2]: inactive
IC12 [3]: 3.5 µg

C[C@@H]1O[C@@H](O[C@H]2CC[C@]3(C=O)[C@H]4CC[C@]5(C)[C@@H](C6=CC(=O)OC6)CC[C@]5(O)[C@@H]4CC[C@]3(O)C2)[C@H](O)[C@H](O)[C@H]1O
Activity [1]: inactive

CO[C@H]1C[C@H](O[C@H]2CC[C@]3(C=O)[C@H]4CC[C@]5(C)[C@@H](C6=CC(=O)OC6)CC[C@]5(O)[C@@H]4CC[C@]3(O)C2)O[C@H](C)[C@H]1O[C@H]1O[C@@H](CO)[C@H](O[C@@H]2O[C@H](CO)[C@@H](O)[C@H](O)[C@H]2O)[C@@H](O)[C@@H]1O
Activity [1]: inactive

C[C@H]1CC[C@@]2(OC1)O[C@H]1C[C@H]3[C@@H]4CC[C@H]5C[C@@H](O)C[C@@H](O[C@H]6O[C@@H](C)[C@@H](O)[C@@H](O)[C@@H]6O)[C@]5(C)[C@H]4CC[C@]3(C)[C@H]1[C@@H]2C [BRISBAGENIN FUCOSIDE]
Activity [2]: inactive
IC50 [4]: 5 µM
IC12 [3]: 2.6 µg

C[C@H]1O[C@@H](O[C@H]2[C@@H](O)C[C@H](O[C@H]3[C@@H](O)C[C@H](O[C@H]4CC[C@@]5(C)[C@H](CC[C@@H]6[C@@H]5C[C@@H](O)[C@]5(C)[C@@H](C7=CC(=O)OC7)CC[C@]65O)C4)O[C@@H]3C)O[C@@H]2C)C[C@H](O)[C@@H]1O
Activity [1]: inactive
